One block for each compound: values may come before it.
How the values were obtained:
B35 cells = assay: Receptor-mediated endocytosis assay, B35 cells; type: cell-based
Method in brief: (§1)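 Cells grown in DMEM/10 % FCS, then serum‑free DMEM for 16 h. Compound added 30 min (final DMSO ≤1 %), then Tfn‑TxR (final 5.0 μg/mL) or EGF‑TxR (final 1.0 μg/mL) as applicable, 10 min at 37 °C. Surface ligand stripped with ice‑cold acid wash (pH 2.8), 4 % PFA fix, DAPI stain, fluorescence microscopy. Quantified as integrated intensity per cell, % of vehicle control.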

B104 cells = assay: Receptor-mediated endocytosis assay, B104 cells; type: cell-based
Method in brief: as §1

[1] = Rat blood plasma stability; type: in vitro ADME; details: 5 % rat blood plasma, Figure 3E
HER14 cells = assay: Receptor-mediated endocytosis assay, HER14 cells; type: cell-based
Method in brief: as §1

A431 cells = assay: Receptor-mediated endocytosis assay, A431 cells; type: cell-based; details: 30 μM, data not shown
HeLa cells = assay: Receptor-mediated endocytosis assay, HeLa cells; type: cell-based
Method in brief: as §1

Swiss 3T3 cells = assay: Receptor-mediated endocytosis assay, Swiss 3T3 cells; type: cell-based
Method in brief: as §1

COS7 cells = assay: Receptor-mediated endocytosis assay, COS7 cells; type: cell-based; details: at up to 300 μM
Method in brief: as §1

dynamin I [2] = assay: Malachite Green GTPase assay, dynamin I; type: biochemical, sheep; details: increasing GTP or phospholipid (PS) concentration, Figure 2
Method in brief: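 GTP 0.3 mM, PS liposomes ~4 μg/ml (GTP or PS varied). Compound present; 30 min, 37 °C; EDTA stop; malachite green A650 against phosphate standard. Basal subtracted; Michaelis‑Menten and Lineweaver‑Burk fits.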

dynamin I [3] = details: read-out: IC50 for dynamin I inhibition; in vitro dynamin I GTPase; cited from earlier work
dyn II = details: read-out: dyn II IC50; cited from earlier work
[4] = Solubility in the buffer solution; type: physicochemical

time until hydrolysis was complete [1]: ≈ 60 min
SMILES: CCC(=O)Oc1ccc(C=C(C#N)C(=O)NCCCNC(=O)C(C#N)=Cc2ccc(OC(=O)CC)c(OC(=O)CC)c2)cc1OC(=O)CC [Compound 4, Propionic acid 5‐(2‐{3‐[3‐(3,4‐bis‐propionyloxyphenyl)‐2‐cyanoacryloylamino]propylcarbamoyl}‐2‐cyanovinyl)‐2‐propionyloxyphenyl ester]
transferrin and EGF uptake (where applicable) (B35 cells; 30 μM, data not shown): inhibited transferrin and EGF uptake
transferrin and EGF uptake (where applicable) (B104 cells; 30 μM, data not shown): inhibited transferrin and EGF uptake
transferrin and EGF uptake (where applicable) (HER14 cells; 30 μM, data not shown): inhibited transferrin and EGF uptake
transferrin and EGF uptake (where applicable) (A431 cells): inhibited transferrin and EGF uptake
effect on EGF‐TxR uptake (CME) (HeLa cells; 30 μM): marked reduction in CME
transferrin and EGF uptake (where applicable) (Swiss 3T3 cells; 30 μM, data not shown): inhibited transferrin and EGF uptake

mode of dynamin inhibition (dynamin I [2]): non‐GTP and non‐lipid dependent manner
SMILES: N#CC(=Cc1ccc(O)c(O)c1)C(=O)NCCCNC(=O)C(C#N)=Cc1ccc(O)c(O)c1 [Compound 2, 2‐Cyano‐N‐{3‐[2‐cyano‐3‐(3,4‐dihydroxyphenyl)acryloylamino]propyl}‐3‐(3,4‐dihydroxyphenyl)acrylamide]
endocytosis block (B35 cells; at up to 300 μM): largely ineffective
endocytosis block (COS7 cells): largely ineffective
endocytosis block (B104 cells; 100 μM, not shown): essentially complete
endocytosis block (HER14 cells; 100 μM, not shown): essentially complete
IC50 (dynamin I [3]): 1.7 ± 2 µM
effect on EGF‐TxR uptake (CME) (HeLa cells; 100 μM): no effect on CME
endocytosis block (HeLa cells; at up to 300 μM): largely ineffective
IC50 (dyn II): 0.5 µM
endocytosis block (TxR‐Tfn uptake) (Swiss 3T3 cells; 100 μM): essentially complete

solubility in the buffer solution / under physiological conditions [4]: insoluble
SMILES: CC(C)(C)C(=O)Oc1ccc(C=C(C#N)C(=O)NCCCNC(=O)C(C#N)=Cc2ccc(OC(=O)C(C)(C)C)c(OC(=O)C(C)(C)C)c2)cc1OC(=O)C(C)(C)C [Compound 9, 2,2‐Dimethylpropionic acid 5‐[2‐(3‐{3‐[3,4‐bis‐(2,2‐dimethylpropionyloxy)phenyl]‐2‐cyanoacryloylamino}propylcarbamoyl)‐2‐cyanovinyl]‐2‐(2,2‐dimethylpropionyloxy)phenyl ester]

solubility in the buffer solution / under physiological conditions [4]: insoluble
SMILES: CCCCCC(=O)Oc1ccc(C=C(C#N)C(=O)NCCCNC(=O)C(C#N)=Cc2ccc(OC(=O)CCCCC)c(OC(=O)CCCCC)c2)cc1OC(=O)CCCCC [Compound 8, Hexanoic acid 5‐(2‐{3‐[3‐(3,4‐bis‐hexanoyloxyphenyl)‐2‐cyanoacryloylamino]‐propylcarbamoyl}‐2‐cyanovinyl)‐2‐hexanoyloxyphenyl ester]

SMILES: CC(=O)Oc1ccc(C=C(C#N)C(=O)NCCCNC(=O)C(C#N)=Cc2ccc(OC(C)=O)c(OC(C)=O)c2)cc1OC(C)=O [Compound 3, Acetic acid 2‐acetoxy‐5‐(2‐cyano‐2‐{3‐[2‐cyano‐3‐(3,4‐diacetoxyphenyl)acryloylamino]propylcarbamoyl}vinyl)phenyl ester]
solubility in the buffer solution / under physiological conditions [4]: insoluble
